As a reminder, the IC50 is the concentration at which inhibition is half-maximal. One may read the inhibition as the share of the control response that was lost under treatment. In general, Kd refers to the free concentration of one partner at which half of the binding sites on the other are occupied at equilibrium, for simple one-to-one binding. Read a high Kd as weaker binding.

Data on four compounds can be found in ChEMBL document CHEMBL4184294, “A small group of sulfated benzofurans induces steady-state submaximal inhibition of thrombin” (Bioorg Med Chem Lett, 2018).

In test [1] the target is T1, Prothrombin (Homo sapiens, UniProt P00734). Briefly: Inhibition of thrombin (unknown origin).
Test [2] addresses T1, Prothrombin. Nature of the test: Partial allosteric inhibition of human thrombin using […] as substrate measured after 1 min by fibrometric method.
Test [3] deals with T1, Prothrombin. Briefly: Mixed-type inhibition of human thrombin assessed as reduction in substrate Vmax using varying levels of spectrozyme TH as substrate measured after 10 mins by Michaelis-Menten plot analysis.
Test [4] addresses T1, Prothrombin. Nature of the test: Mixed-type inhibition of human thrombin assessed as reduction in substrate Vmax at 40 uM using varying levels of spectrozyme TH as substrate measured after 10 mins by Michaelis-Menten plot analysis relative to control.
Test [5] addresses T1, Prothrombin. Briefly: Binding affinity to human fluorescence labelled FPRCK-alpha thrombin by fluorimetric method. An outline of the steps: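 Fluorescein-tagged FPRCK-thrombin titrated with inhibitor at pH 7.4 and 25 °C. Fluorescence decrease recorded ([…]). KD obtained by nonlinear fit to a quadratic equation.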
In test [6] the target is T1, Prothrombin. Briefly: Inhibition of human thrombin using spectrozyme TH as substrate pretreated for 10 mins followed by substrate addition measured in presence of 20 uM exosite 2 competitor unfractionated heparin by spectrophotometric method. An outline of the steps:
(§1)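 Residual thrombin activity read as Spectrozyme TH hydrolysis in 20 mM Tris-HCl pH 7.4 with 100 mM NaCl, 2.5 mM CaCl2 and 0.1% PEG8000 at 25 °C. Exosite competitors varied: hirudin peptide 0–50 nM or 0–30 nM; UFH 0–50 μM. Apparent IC50 obtained from a logistic fit.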

The target of test [7] is T1, Prothrombin. Nature of the test: Inhibition of human thrombin using spectrozyme TH as substrate pretreated for 10 mins followed by substrate addition measured in absence of exosite 1 competitor hirudine peptide by spectrophotometric method. An outline of the steps: as §1
Test [8] deals with T1, Prothrombin. Briefly: Inhibition of recombinant thrombin K236A mutant (unknown origin) at 0.02 to 200 uM using spectrozyme TH as substrate pretreated for 10 mins followed by substrate addition by spectrophotometric method. An outline of the steps: (§2)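 Recombinant wild-type and Ala-mutant thrombins assayed by Spectrozyme TH hydrolysis at pH 7.4 and 25 °C. IC50 derived for each mutant.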

The target of test [9] is T1, Prothrombin. Nature of the test: Partial allosteric inhibition of thrombin (unknown origin) assessed as reduction in enzyme-mediated fibrinogen cleavage pretreated for 10 mins followed by fibrinogen addition measured after 1 min by SDS-PAGE analysis relative to control. An outline of the steps: (§3)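 Cleavage of human fibrinogen (4.7 μM) by 6 nM thrombin with inhibitor at 0 to 150 μM. Products resolved by PAGE.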

For test [10], the target named is T1, Prothrombin. Briefly: Inhibition of human thrombin using spectrozyme TH as substrate pretreated for 10 mins followed by substrate addition measured in absence of exosite 2 competitor unfractionated heparin by spectrophotometric method. An outline of the steps:
as §1

Test [11] concerns the target T1, Prothrombin. Nature of the test: Inhibition of human thrombin using spectrozyme TH as substrate pretreated for 10 mins followed by substrate addition measured in presence of 10 uM exosite 2 competitor unfractionated heparin by spectrophotometric method. An outline of the steps: as §1
Test [12] concerns the target T1, Prothrombin. Briefly: Inhibition of human thrombin using spectrozyme TH as substrate pretreated for 10 mins followed by substrate addition measured in presence of 5 uM exosite 1 competitor hirudine peptide by spectrophotometric method. Particulars: in the assay text read “5 nM” for “5 uM”. An outline of the steps:
as §1

Test [13] concerns the target T1, Prothrombin. Briefly: Inhibition of human thrombin using spectrozyme TH as substrate pretreated for 10 mins followed by substrate addition measured in presence of 15 uM exosite 1 competitor hirudine peptide by spectrophotometric method. The following applies: in the assay text read “15 nM” for “15 uM”. An outline of the steps: as §1
Test [14] addresses T1, Prothrombin. Briefly: Inhibition of recombinant thrombin K169A mutant (unknown origin) at 0.02 to 200 uM using spectrozyme TH as substrate pretreated for 10 mins followed by substrate addition by spectrophotometric method. An outline of the steps: as §2
Test [15] concerns the target T1, Prothrombin. Nature of the test: Inhibition of human thrombin using spectrozyme TH as substrate pretreated for 10 mins followed by substrate addition measured in presence of 50 uM exosite 2 competitor unfractionated heparin by spectrophotometric method. An outline of the steps:
as §1

Test [16] concerns the target T1, Prothrombin. Nature of the test: Inhibition of recombinant thrombin R175A mutant (unknown origin) at 0.02 to 200 uM using spectrozyme TH as substrate pretreated for 10 mins followed by substrate addition by spectrophotometric method. An outline of the steps:
as §2

The target of test [17] is T1, Prothrombin. Nature of the test: Partial allosteric inhibition of thrombin (unknown origin) assessed as reduction in enzyme-mediated fibrinogen cleavage at 0.5 to 150 uM pretreated for 10 mins followed by fibrinogen addition measured after 1 min by SDS-PAGE analysis relative to control. An outline of the steps:
as §3

For test [18], the target named is T1, Prothrombin. Nature of the test: Inhibition of human thrombin using spectrozyme TH as substrate pretreated for 10 mins followed by substrate addition measured in presence of 30 uM exosite 1 competitor hirudine peptide by spectrophotometric method. The following applies: in the assay text read “30 nM” for “30 uM”. An outline of the steps:
as §1

Test [19] concerns the target T1, Prothrombin. Nature of the test: Inhibition of recombinant thrombin R233A mutant (unknown origin) at 0.02 to 200 uM using spectrozyme TH as substrate pretreated for 10 mins followed by substrate addition by spectrophotometric method. An outline of the steps:
as §2

Test [20] addresses T1, Prothrombin. Nature of the test: Partial allosteric inhibition of human thrombin using spectrozyme TH as substrate pretreated for 10 mins followed by substrate addition by spectrophotometric method. An outline of the steps: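 Chromogenic substrate hydrolysis by thrombin read spectrophotometrically in 20 mM Tris-HCl pH 7.4 with […], 100 mM NaCl and 0.1% PEG 8000 at 25 °C. Sigmoidal fits gave IC50 and efficacy (ΔY). Errors ±1 S.E.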

Test [21] concerns the target T1, Prothrombin. Nature of the test: Inhibition of recombinant thrombin R165A mutant (unknown origin) at 0.02 to 200 uM using spectrozyme TH as substrate pretreated for 10 mins followed by substrate addition by spectrophotometric method. An outline of the steps:
as §2

Test [22] concerns the target T1, Prothrombin. Nature of the test: Partial allosteric inhibition of human thrombin at 300 uM using spectrozyme TH as substrate pretreated for 10 mins followed by substrate addition by spectrophotometric method relative to control.
Test [23] deals with T1, Prothrombin. Nature of the test: Non-competitive inhibition of human thrombin assessed as reduction in substrate Vmax using varying levels of spectrozyme TH as substrate measured after 10 mins by Michaelis-Menten plot analysis.
Test [24] deals with T1, Prothrombin. Briefly: Non competitive inhibition of human thrombin assessed as reduction in substrate Vmax at 40 uM using varying levels of spectrozyme TH as substrate measured after 10 mins by Michaelis-Menten plot analysis relative to control.
Test [25] relates to Prothrombin (Homo sapiens), P00734 [R97A]. Briefly: Inhibition of recombinant thrombin R97A mutant (unknown origin) at 0.02 to 200 uM using spectrozyme TH as substrate pretreated for 10 mins followed by substrate addition by spectrophotometric method. An outline of the steps:
as §2

Test [26] has as its target T1, Prothrombin. Nature of the test: Inhibition of recombinant thrombin R126A mutant (unknown origin) at 0.02 to 200 uM using spectrozyme TH as substrate pretreated for 10 mins followed by substrate addition by spectrophotometric method. An outline of the steps:
as §2

The target in test [27] is T1, Prothrombin. Nature of the test: Inhibition of recombinant thrombin R173A mutant (unknown origin) at 0.02 to 200 uM using spectrozyme TH as substrate pretreated for 10 mins followed by substrate addition by spectrophotometric method. An outline of the steps: as §2
The target in test [28] is T1, Prothrombin. Briefly: Ratio of IC50(app) for inhibition of human thrombin using spectrozyme TH as substrate in presence of exosite 2 competitor unfractionated heparin to IC50(app) for inhibition of human thrombin using spectrozyme TH as substrate in absence of exosite 2 competitor unfractionated heparin.
For test [29], the target named is T1, Prothrombin. Briefly: Binding affinity to wild-type thrombin (unknown origin) by intrinsic fluorescence method. An outline of the steps:
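Intrinsic fluorescence titration of wild-type plasma thrombin at pH 7.4 and 25 °C. KD derived from the fluorescence change.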

For test [30], the target named is T1, Prothrombin. Briefly: Inhibition of recombinant thrombin R93A mutant (unknown origin) at 0.02 to 200 uM using spectrozyme TH as substrate pretreated for 10 mins followed by substrate addition by spectrophotometric method. An outline of the steps:
as §2

In test [31] the target is T1, Prothrombin. Nature of the test: Inhibition of recombinant thrombin K235A mutant (unknown origin) at 0.02 to 200 uM using spectrozyme TH as substrate pretreated for 10 mins followed by substrate addition by spectrophotometric method. An outline of the steps: as §2
The target of test [32] is T1, Prothrombin. Nature of the test: Inhibition of recombinant thrombin R101A mutant (unknown origin) at 0.02 to 200 uM using spectrozyme TH as substrate pretreated for 10 mins followed by substrate addition by spectrophotometric method. An outline of the steps: as §2

The source made the active and inactive calls. No cut-off for these calls is given here.

In the case of `CCOC(=O)c1c(C)oc2cc(OC(=O)c3ccc(OC)cc3)c(OS(=O)(=O)O)cc12`, at Prothrombin [1], the Efficacy came to 54%.

H-PEHPAETEYDSLYPEDDL-OH: the IC50 against Prothrombin [2] was determined as 130 µM.

In the case of `CCOC(=O)c1c(C)oc2cc(OCc3ccccc3)c(OCc3oc4cc(OCC5CCCCC5)c(OS(=O)(=O)O)cc4c3C(=O)OCC)cc12`, the inhibition result at Prothrombin [3] is “Dose-dependent effect”; on Prothrombin [9], “Dose-dependent effect”; at Prothrombin [17], greater than 90%; at Prothrombin [22] it was greater than 50%. In addition, the fold change (FC) at Prothrombin [4] was determined as 2. The same compound came in with a Kd on Prothrombin [5] of 1 µM. The IC50 is 2.8 µM at Prothrombin [6]; 2 µM at Prothrombin [7]; 2 µM on Prothrombin [10]; 2.7 µM at Prothrombin [11]; 2.6 µM at Prothrombin [12]; 3.6 µM on Prothrombin [13]. Further, the IC50 at Prothrombin [15] was determined as 2.6 µM; at Prothrombin [18] it was 2.9 µM; at Prothrombin [20], 3.6 µM. Further, the inhibition entry on Prothrombin [8], at Prothrombin [14], on Prothrombin [16], at Prothrombin [19] and on Prothrombin [21] was “inactive” each time. The Efficacy on Prothrombin [20] was found to be 90%.

For the compound `CCOC(=O)c1c(C)oc2cc(OCCc3ccccc3)c(OCc3oc4cc(OC)c(OS(=O)(=O)O)cc4c3C(=O)OCC)cc12`, the inhibition entry at Prothrombin [23] is “Dose-dependent effect”; on Prothrombin [9], “Dose-dependent effect”; on Prothrombin [17], 70%; on Prothrombin [22] it was greater than 50%. Besides, on Prothrombin [24], the fold change (FC) is 2. For the same compound, the inhibition entry (in [25]; on Prothrombin [26]; at Prothrombin [8]; at Prothrombin [14]; at Prothrombin [27]; on Prothrombin [30]) was “Active” each time. For the same compound, the inhibition entry at Prothrombin [16], on Prothrombin [19], at Prothrombin [31], on Prothrombin [32] and at Prothrombin [21] was “Active” each time. Further, the figures for the Kd at Prothrombin [5] and at Prothrombin [29] were 3.7 µM and 2.8 µM, respectively. For the same compound, the IC50 at Prothrombin [6] is 3.4 µM; at Prothrombin [7], 1.3 µM; at Prothrombin [10] it was 1.3 µM; at Prothrombin [11], 3.3 µM; on Prothrombin [12] it was 2.7 µM; on Prothrombin [13], 1.6 µM. Besides, the IC50 on Prothrombin [15] worked out at 14.5 µM; on Prothrombin [18] it was 1.5 µM; at Prothrombin [20], 1.8 µM. Further, the Ratio IC50 on Prothrombin [28] came to 11. For the same compound, the Efficacy at Prothrombin [20] is 58%.
